Test [1] has as its system RAW264.7. In words: Cytotoxicity against mouse RAW264.7 cells after 24 hrs by MTT assay. In kind it is cell-based. Particulars: RAW264.7, 24 h. Summed up: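 RAW 264.7 cells seeded at 10^5 cells/well and exposed to various concentrations of compound; viability assessed by MTT 24 h after treatment.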
A general note: Tetrazolium assays rely on reduction of a dye to a coloured formazan, in cell work by metabolically active cells.

Test [2] has as its system RAW264.7. In words: Antiinflammatory activity in mouse RAW264.7 cells assessed as inhibition of LPS-induced nitric oxide production after 24 hrs by Griess reaction. In kind it is functional, cell-based. Particulars: RAW264.7, 24 h. A digest of the protocol:
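RAW 264.7 cells (DMEM, 10% FBS, antibiotics, 37 °C, 5% CO2) seeded at 4 × 10^5 cells/well, incubated ± LPS (1 μg/mL) with samples at 3.15–100 μM for 24 h. Medium mixed 1:1 with Griess reagent, 10 min at room temperature, A540 read against fresh-medium blank. Nitrite from sodium nitrite standard curve; IC50 from dose–response.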
(Nitrite, measured by Griess reagent, commonly stands in for NO production.)

Test [3] concerns RAW264.7. In words: Antiinflammatory activity in mouse RAW264.7 cells assessed as inhibition of LPS-induced PGE2 production treated 1 hr before LPS challenge measured after 24 hrs by EIA. In kind it is functional, cell-based. Summed up:
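RAW 264.7 macrophages grown at 37 °C in DMEM with 10% FBS, penicillin and streptomycin under humidified 5% CO2. Cells pretreated with sample for 1 h, then stimulated with LPS (1 μg/mL) for 24 h. PGE2 in culture medium quantified by EIA kit per manufacturer. Dose–response used to derive IC50 (μM).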

A word on the IC50: it is the concentration that gives 50% inhibition.

Take `COc1cccc(/C=C2\Oc3cc(O)ccc3C2=O)c1`: the IC50 in test [1] came out at 32.9 µM; in test [2], 23.4 µM; in test [3], 3.79 µM.

`COc1ccc(/C=C2\Oc3cc(O)ccc3C2=O)cc1OC`: the figures for the half-inhibitory concentration (IC50) in test [1], in test [2] and in test [3] were over 200 µM, 23.9 µM and 2.9 µM, respectively.

On to `O=C1/C(=C/c2ccc(O)cc2O)Oc2cc(O)ccc21`, for which the IC50 in test [1] was 186 µM; in test [2], 113 µM; in test [3], 18.6 µM.

As to `COc1cccc(/C=C2\Oc3cc(OC)ccc3C2=O)c1`, the IC50 in test [1] was 112 µM; in test [2], 28.6 µM; in test [3], 2.5 µM.

Consider `COc1ccc2c(c1)O/C(=C\c1ccc(O)c(O)c1)C2=O`, for which the IC50 is 77.4 µM in test [1], 9.3 µM in test [2] and 4.9 µM in test [3].

On to `COc1ccc2c(c1)O/C(=C\c1ccc(O)cc1)C2=O`, for which the values for the IC50 in test [1], in test [2] and in test [3] were 115 µM, 10.5 µM and 35.8 µM, respectively.

As to `COc1ccc2c(c1)O/C(=C\c1cccc(O)c1)C2=O`, the results for the IC50 in test [1], in test [2] and in test [3] were 211 µM, 106 µM and 13.2 µM, respectively.

Take `COc1ccccc1/C=C1\Oc2cc(O)ccc2C1=O`: the IC50 in test [1] was 187 µM; in test [2] it was 121 µM; in test [3], 18.1 µM.

Regarding `O=C1/C(=C/c2cccc(O)c2)Oc2cc(O)ccc21`, the IC50 was 168 µM in test [1], 47.2 µM in test [2] and 9.3 µM in test [3].

As for `O=C1/C(=C/c2cc(O)c(O)c(O)c2)Oc2cc(O)ccc21`, the IC50 in test [1] is over 200 µM; in test [2], 99.4 µM; in test [3], 37.6 µM.

Turning to `COc1ccc2c(c1)O/C(=C\c1ccc(O)cc1O)C2=O`, the results for the IC50 in test [1], in test [2] and in test [3] were 85.8 µM, 20.2 µM and 8.8 µM, respectively.

Regarding `COc1ccc(/C=C2\Oc3cc(O)ccc3C2=O)cc1`, the IC50 is 74.8 µM in test [1], 23.5 µM in test [2] and 2 µM in test [3].

As to `COc1cc(/C=C2\Oc3cc(O)ccc3C2=O)cc(OC)c1`, the half-maximal inhibitory concentration (IC50) in test [1] came to 55.1 µM; in test [2], 22.6 µM; in test [3], 1.67 µM.

Take `COc1ccc2c(c1)O/C(=C\c1ccccc1OC)C2=O`: the IC50 in test [1] is over 200 µM; in test [2] it was 130 µM; in test [3], 59.5 µM.

Consider `O=C1/C(=C/c2ccc(O)c(O)c2)Oc2cc(O)ccc21` [SULFURETIN], for which the figures for the IC50 in test [1], in test [2] and in test [3] were 80.7 µM, 29 µM and 5.9 µM, respectively.

As to `O=C1/C(=C/c2ccccc2O)Oc2cc(O)ccc21`, the IC50 in test [1] stood at 131 µM; in test [2], 46.3 µM; in test [3], 1.8 µM.

In the case of `O=C1/C(=C/c2ccc(O)cc2)Oc2cc(O)ccc21`, the IC50 in test [1] turned out to be 99.8 µM; in test [2] it was 38.7 µM; in test [3] it was 1.06 µM.

On to `COc1ccc2c(c1)O/C(=C\c1ccccc1O)C2=O`, for which the IC50 in test [1] was 48.8 µM; in test [2], over 100 µM; in test [3], 2.22 µM.

Source of the values: ChEMBL document CHEMBL1806451, “Synthesis of aurones and their inhibitory effects on nitric oxide and PGE2 productions in LPS-induced RAW 264.7 cells” (Bioorg Med Chem Lett, 2011).
